One molecule from ChEMBL document CHEMBL4052661, “Structure Based Design of N-(3-((1H-Pyrazolo[3,4-b]pyridin-5-yl)ethynyl)benzenesulfonamides as Selective Leucine-Zipper and Sterile-α Motif Kinase (ZAK) Inhibitors” (J Med Chem, 2017) can be followed below.

In general, IC50 refers to the midpoint of a concentration-inhibition curve. One may read the Kd as the equilibrium constant for the complex coming apart.

In experiment [1] the target is Mast/stem cell growth factor receptor Kit (Homo sapiens, UniProt P10721). Briefly: Inhibition of partial length human KIT expressed in Escherichia coli BL21 assessed as remaining activity at 1 uM after 1 hr by KINOMEscan method. The procedure, abridged:
(§1)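 Active-site-dependent competition binding screen run by an outside provider across a 468-kinase panel (403 nonmutated, 65 mutated kinases).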

The species named for experiment [2] is Rattus norvegicus. Description: Inhibition of ZAK in Ang-2-induced rat H9c2 cells assessed as decrease in p38 phosphorylation by Western blot analysis. For orientation: Immunoblotting shows a protein as a band on a membrane.
For experiment [3], the target named is Serine/threonine-protein kinase B-raf (Homo sapiens, UniProt P15056, V600E). Briefly: Inhibition of recombinant human B-RAF V600E mutant using Ser/Thr3 as substrate after 1 hr by FRET-based Z'-Lyte assay.
In experiment [4] the test system is Rattus norvegicus. Description: Inhibition of myocardial hypertrophy in po dosed spontaneous hypertensive WKY rat model assessed as decrease in JNK phosphorylation administered for 4 continuous weeks by Western blot method. In kind it is functional, organism-based. The essentials:
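Spontaneously hypertensive rats given oral 0, 10 or 20 mg/kg/day for 4 continuous weeks alongside normotensive Wistar-Kyoto controls; left ventricles harvested after sacrifice for Western blot analysis.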

For the next experiment, the target named is Aurora kinase B (Homo sapiens, UniProt Q96GD4). Briefly: Inhibition of partial length human AURKB expressed in HEK293 cells assessed as remaining activity at 1 uM after 1 hr by KINOMEscan method. The format is cell-based. The essentials:
as §1

Experiment [5] addresses Serine/threonine-protein kinase B-raf (Homo sapiens, UniProt P15056). Description: Inhibition of wild type GST-tagged recombinant human full-length B-RAF expressed in baculovirus expression system using Ser/Thr3 as substrate after 1 hr by FRET-based Z'-Lyte assay. The procedure, abridged:
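Z'-Lyte FRET assay with Ser/Thr3 peptide in kinase buffer; the final reaction held 0.002 ng B-Raf for wild type. Incubated 1 h at room temperature, then 1 h development to cleave nonphosphorylated peptide, then stop reagent. Means of 3 independent experiments.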

The target in experiment [6] is Tyrosine-protein kinase Srms (Homo sapiens, UniProt Q9H3Y6). Briefly: Inhibition of partial length human SRMS expressed in HEK293 cells assessed as remaining activity at 1 uM after 1 hr by KINOMEscan method. The format is cell-based. The essentials:
as §1

The species entered for experiment [7] is Rattus norvegicus. Description: Inhibition of ZAK in Ang-2-induced rat H9c2 cells assessed as downregulation of BNP levels by Western blot analysis.
Experiment [8] deals with T1, Mitogen-activated protein kinase kinase kinase 20 (Homo sapiens, UniProt Q9NYL2). Description: Inhibition of N-terminal GST-tagged recombinant human full-length ZAK expressed in baculovirus infected Sf9 insect cells using MBP as substrate after 30 mins by ADP-Glo assay. The essentials:
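ZAK activity by ADP-Glo luminescence with MBP as substrate, ATP and serially diluted compound. Reaction started by adding ATP and run 30 min at room temperature. ADP-Glo reagent was added to stop it (40 min), then detection reagent for 30 min before reading luminescence. Curves fitted; each experiment repeated at least 3 times.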

Experiment [9] has as its target Mast/stem cell growth factor receptor Kit (Homo sapiens, UniProt P10721, L576P). Briefly: Binding affinity to partial length human KIT L576P mutant expressed in Escherichia coli BL21 by active-site-dependent competition assay. The procedure, abridged:
(§2)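 Active-site-dependent competition binding (KINOMEscan) run by an outside service across a panel of 468 kinases (403 nonmutated, 65 mutated); reported as binding constant Kd.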

In experiment [10] the target is Serine/threonine-protein kinase SIK1 (Homo sapiens, UniProt P57059). Briefly: Inhibition of partial length human SIK expressed in Escherichia coli BL21 assessed as remaining activity at 1 uM after 1 hr by KINOMEscan method. The procedure, abridged: as §1
Chain of Serine/threonine-protein kinase SIK1 (P57059 whole entry): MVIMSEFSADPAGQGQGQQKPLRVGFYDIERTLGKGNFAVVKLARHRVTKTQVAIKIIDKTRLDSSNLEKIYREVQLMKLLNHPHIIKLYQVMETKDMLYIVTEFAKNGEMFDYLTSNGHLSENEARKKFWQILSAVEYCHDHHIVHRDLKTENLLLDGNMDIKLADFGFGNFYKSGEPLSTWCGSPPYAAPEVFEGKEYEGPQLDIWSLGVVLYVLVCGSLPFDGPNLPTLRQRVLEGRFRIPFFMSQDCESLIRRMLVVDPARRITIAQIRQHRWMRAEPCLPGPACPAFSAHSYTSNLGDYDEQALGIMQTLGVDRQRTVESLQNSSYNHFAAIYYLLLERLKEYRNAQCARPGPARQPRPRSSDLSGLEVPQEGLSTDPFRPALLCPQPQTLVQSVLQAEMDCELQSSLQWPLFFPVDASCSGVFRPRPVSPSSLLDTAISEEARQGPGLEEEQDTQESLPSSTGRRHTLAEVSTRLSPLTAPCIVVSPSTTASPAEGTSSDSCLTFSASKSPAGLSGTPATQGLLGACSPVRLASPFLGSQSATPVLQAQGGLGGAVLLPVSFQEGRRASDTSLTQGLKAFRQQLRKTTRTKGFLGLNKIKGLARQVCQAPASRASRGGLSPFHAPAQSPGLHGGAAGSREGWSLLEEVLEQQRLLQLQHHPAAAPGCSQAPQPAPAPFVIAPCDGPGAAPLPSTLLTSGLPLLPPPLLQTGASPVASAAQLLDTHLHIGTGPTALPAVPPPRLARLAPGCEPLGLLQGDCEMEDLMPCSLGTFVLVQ
In experiment [11] the test system is Serine/threonine-protein kinase B-raf (Homo sapiens), P15056 [V600E]. Briefly: Inhibition of partial length human BRAF V600E mutant expressed in HEK293 cells assessed as remaining activity at 1 uM after 1 hr by KINOMEscan method. The format is cell-based. The procedure, abridged:
as §1

Experiment [12] has as its system Rattus norvegicus. Description: Inhibition of myocardial hypertrophy in spontaneous hypertensive WKY rat model assessed as decrease in left ventricular mass at systole at 10 to 20 mg/kg, po administered for 4 continuous weeks relative to control. In kind it is functional. The essentials: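 Spontaneously hypertensive rats randomized into 3 groups given oral 0, 10 or 20 mg/kg/day for 4 continuous weeks; normotensive Wistar-Kyoto rats as reference; n = 6 per group. After sacrifice, left ventricles were collected to measure mass at diastole and systole; heart sections stained with hematoxylin and eosin for cardiomyocyte arrangement.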

Experiment [13] concerns the target T1, Mitogen-activated protein kinase kinase kinase 20. Description: Binding affinity to partial length human ZAK expressed in Escherichia coli BL21 by active-site-dependent competition assay. The essentials: as §2

Structures are written as SMILES.

T1 sequence (Q9NYL2 whole entry): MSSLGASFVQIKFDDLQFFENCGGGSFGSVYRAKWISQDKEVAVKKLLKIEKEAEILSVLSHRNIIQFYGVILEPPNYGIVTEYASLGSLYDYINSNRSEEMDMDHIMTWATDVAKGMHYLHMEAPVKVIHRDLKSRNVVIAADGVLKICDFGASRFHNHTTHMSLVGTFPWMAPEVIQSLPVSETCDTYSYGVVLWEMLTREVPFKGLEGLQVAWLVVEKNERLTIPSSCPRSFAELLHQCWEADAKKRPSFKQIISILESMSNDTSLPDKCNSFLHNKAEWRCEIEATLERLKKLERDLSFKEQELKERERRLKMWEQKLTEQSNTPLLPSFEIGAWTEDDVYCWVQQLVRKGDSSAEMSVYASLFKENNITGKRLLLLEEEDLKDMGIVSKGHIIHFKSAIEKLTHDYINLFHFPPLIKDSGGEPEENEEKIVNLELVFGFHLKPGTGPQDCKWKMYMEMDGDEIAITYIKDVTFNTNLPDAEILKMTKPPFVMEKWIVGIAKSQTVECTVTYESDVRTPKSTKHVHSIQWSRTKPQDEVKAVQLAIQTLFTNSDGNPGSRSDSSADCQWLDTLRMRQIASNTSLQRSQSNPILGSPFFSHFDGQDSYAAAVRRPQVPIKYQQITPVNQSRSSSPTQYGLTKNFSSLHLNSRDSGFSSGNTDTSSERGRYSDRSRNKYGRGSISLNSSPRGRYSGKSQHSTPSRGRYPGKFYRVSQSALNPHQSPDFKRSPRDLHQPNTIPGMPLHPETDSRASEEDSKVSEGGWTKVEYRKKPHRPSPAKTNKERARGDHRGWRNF
Chain of Aurora kinase B (Q96GD4 whole entry): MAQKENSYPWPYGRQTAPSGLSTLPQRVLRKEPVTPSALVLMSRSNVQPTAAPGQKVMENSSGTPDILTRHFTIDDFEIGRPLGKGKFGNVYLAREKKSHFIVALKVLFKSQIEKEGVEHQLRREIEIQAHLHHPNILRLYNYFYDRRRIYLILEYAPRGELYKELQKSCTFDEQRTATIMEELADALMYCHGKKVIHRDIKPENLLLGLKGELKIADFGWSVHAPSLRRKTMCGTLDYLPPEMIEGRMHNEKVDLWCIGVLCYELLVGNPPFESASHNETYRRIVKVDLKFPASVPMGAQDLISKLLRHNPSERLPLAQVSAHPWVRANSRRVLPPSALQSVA
Chain of Serine/threonine-protein kinase B-raf (Homo sapiens), P15056 [V600E] (P15056 whole entry V600E): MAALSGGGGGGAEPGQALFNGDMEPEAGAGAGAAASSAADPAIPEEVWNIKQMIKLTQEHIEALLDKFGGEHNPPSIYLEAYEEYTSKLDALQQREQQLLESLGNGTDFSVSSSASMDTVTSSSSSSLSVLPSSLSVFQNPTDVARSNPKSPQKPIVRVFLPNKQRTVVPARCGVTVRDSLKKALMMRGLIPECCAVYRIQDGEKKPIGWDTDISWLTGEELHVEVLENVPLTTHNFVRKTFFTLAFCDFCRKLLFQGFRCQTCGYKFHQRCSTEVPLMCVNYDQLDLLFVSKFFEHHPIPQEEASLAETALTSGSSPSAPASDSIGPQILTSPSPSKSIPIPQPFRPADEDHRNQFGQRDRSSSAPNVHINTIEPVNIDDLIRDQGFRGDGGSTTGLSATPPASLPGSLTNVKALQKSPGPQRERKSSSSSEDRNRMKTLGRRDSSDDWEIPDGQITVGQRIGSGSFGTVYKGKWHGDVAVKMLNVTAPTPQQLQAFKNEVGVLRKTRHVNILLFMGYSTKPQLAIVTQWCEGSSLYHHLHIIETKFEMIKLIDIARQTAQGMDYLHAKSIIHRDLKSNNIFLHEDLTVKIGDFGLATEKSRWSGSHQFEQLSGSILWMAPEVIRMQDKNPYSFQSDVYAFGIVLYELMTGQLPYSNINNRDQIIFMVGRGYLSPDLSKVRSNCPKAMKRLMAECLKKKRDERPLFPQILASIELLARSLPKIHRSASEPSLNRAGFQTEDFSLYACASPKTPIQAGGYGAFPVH
Chain of Mast/stem cell growth factor receptor Kit (Homo sapiens, UniProt P10721) (P10721 whole entry): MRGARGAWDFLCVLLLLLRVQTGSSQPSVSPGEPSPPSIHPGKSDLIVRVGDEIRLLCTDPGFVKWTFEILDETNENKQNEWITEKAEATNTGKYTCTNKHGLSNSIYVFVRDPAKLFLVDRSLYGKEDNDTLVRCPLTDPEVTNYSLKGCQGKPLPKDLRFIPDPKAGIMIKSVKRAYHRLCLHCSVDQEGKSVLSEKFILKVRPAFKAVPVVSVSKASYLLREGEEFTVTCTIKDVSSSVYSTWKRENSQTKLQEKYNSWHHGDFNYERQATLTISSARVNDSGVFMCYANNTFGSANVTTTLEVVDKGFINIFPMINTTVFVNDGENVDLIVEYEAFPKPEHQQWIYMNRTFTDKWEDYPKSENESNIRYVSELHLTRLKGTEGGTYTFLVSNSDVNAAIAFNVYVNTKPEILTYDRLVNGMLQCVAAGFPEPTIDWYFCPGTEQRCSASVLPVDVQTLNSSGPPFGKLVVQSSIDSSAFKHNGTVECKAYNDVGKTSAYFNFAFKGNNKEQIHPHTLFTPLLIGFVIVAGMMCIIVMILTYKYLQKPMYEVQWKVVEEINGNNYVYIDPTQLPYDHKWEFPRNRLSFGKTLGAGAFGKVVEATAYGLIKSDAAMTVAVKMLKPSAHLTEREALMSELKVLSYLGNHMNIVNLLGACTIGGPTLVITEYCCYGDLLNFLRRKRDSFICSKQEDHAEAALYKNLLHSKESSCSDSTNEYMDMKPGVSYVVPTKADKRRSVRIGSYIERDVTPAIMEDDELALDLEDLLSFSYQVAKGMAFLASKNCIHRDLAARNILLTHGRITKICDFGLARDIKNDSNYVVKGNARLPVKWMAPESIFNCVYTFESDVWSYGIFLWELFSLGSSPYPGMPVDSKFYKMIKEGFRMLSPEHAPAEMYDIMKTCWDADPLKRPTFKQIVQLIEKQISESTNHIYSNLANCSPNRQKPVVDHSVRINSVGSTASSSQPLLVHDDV
Chain of Mast/stem cell growth factor receptor Kit (Homo sapiens, UniProt P10721, L576P) (P10721 26-976 L576P limits assumed): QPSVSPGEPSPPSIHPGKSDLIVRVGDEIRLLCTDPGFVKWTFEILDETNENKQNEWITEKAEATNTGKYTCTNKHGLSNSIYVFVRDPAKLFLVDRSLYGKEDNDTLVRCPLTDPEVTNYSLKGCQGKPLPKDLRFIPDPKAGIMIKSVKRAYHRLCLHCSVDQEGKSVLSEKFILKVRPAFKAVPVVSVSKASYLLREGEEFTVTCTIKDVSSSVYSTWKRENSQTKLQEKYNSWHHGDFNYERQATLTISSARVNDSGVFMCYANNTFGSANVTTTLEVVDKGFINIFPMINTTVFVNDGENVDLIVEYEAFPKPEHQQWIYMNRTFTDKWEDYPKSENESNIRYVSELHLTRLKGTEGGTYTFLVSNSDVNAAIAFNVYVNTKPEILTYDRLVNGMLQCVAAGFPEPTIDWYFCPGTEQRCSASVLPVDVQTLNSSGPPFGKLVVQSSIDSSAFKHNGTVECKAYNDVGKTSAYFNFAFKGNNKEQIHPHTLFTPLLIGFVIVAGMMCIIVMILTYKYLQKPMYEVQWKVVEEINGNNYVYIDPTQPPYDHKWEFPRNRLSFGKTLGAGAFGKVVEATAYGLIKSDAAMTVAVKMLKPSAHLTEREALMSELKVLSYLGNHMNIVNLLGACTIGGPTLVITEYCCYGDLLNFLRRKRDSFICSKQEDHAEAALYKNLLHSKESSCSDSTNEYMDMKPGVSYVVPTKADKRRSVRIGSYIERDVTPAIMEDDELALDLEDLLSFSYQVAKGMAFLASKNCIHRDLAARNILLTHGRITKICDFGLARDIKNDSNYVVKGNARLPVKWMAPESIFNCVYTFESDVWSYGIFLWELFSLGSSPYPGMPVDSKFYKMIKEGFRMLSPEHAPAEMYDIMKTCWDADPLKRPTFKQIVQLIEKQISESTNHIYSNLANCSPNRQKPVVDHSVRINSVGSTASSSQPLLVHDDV
Chain of Serine/threonine-protein kinase B-raf (Homo sapiens, UniProt P15056) (P15056 whole entry): as the sequence (P15056 whole entry V600E) above, with E600V counted along it

`COc1n[nH]c2ncc(C#Cc3c(F)ccc(NS(=O)(=O)c4cccc(C#N)c4)c3F)cc12`: the Activity in experiment [1] worked out at 6.2%; on Aurora kinase B, 2.4%; in experiment [6] it was 3.9%; in [10], 1.5%; in [11], 9.9%. The inhibition entry in the experiment filed under Rattus norvegicus [2], in the experiment on Rattus norvegicus [4] and in the experiment listed under Rattus norvegicus [7] was “Dose-dependent effect” in each case. Moreover, the IC50 was more than 3000 nM in [3], more than 1000 nM in [5] and 3.3 nM in experiment [8]. The Kd in experiment [9] was 210 nM; in experiment [13], 2.7 nM. In addition, the “inhibition (INH)” value in the experiment with Rattus norvegicus [12] is 3 - 8%.
